Each block holds one compound with its values, some of them ahead of it.
Assays:
[1] = target: T1, vasopressin 1b receptor (V1b) (Homo sapiens, UniProt P47901); test: HTRF cAMP counter screen in HEK293-V1b cells; format: cell-based
T1 sequence (P47901 1-424): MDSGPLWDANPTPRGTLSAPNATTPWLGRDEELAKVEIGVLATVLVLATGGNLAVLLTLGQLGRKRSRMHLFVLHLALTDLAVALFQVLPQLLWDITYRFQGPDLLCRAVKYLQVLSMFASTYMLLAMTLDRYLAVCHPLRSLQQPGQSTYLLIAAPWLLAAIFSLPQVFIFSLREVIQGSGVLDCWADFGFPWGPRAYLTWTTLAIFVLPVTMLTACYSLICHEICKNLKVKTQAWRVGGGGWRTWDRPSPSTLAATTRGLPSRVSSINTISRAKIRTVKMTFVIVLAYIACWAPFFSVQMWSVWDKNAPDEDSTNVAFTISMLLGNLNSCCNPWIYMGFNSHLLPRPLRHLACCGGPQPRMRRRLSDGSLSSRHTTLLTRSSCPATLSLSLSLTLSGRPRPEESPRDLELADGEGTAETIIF

[2] = target: human relaxin family receptor 2 (RXFP2) (Homo sapiens, UniProt Q8WXD0); test: HTRF cAMP selectivity assay in HEK293-RXFP2 cells; format: cell-based; conditions: HEK293-RXFP1 vs HEK293-RXFP2
Sequence of human relaxin family receptor 2 (RXFP2) (Q8WXD0 whole entry): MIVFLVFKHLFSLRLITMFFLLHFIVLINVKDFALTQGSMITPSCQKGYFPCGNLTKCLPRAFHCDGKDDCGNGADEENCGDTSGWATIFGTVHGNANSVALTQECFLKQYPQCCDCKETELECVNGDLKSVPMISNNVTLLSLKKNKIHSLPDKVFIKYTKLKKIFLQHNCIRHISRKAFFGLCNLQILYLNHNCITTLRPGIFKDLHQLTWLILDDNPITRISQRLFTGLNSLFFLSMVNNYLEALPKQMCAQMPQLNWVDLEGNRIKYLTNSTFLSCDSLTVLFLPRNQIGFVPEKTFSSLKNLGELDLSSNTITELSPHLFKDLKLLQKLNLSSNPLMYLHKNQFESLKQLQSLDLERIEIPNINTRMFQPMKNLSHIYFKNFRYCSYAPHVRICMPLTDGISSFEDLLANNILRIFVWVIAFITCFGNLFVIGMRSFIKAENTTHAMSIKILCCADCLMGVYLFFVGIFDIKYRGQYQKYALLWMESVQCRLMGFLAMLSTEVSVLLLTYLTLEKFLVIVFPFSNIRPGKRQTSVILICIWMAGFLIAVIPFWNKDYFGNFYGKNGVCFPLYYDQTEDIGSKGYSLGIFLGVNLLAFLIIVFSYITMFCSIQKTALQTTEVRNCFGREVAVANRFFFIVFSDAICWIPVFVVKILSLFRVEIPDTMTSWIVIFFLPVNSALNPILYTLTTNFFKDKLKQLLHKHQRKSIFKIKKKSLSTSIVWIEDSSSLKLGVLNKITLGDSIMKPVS

human RXFP1 [3] = target: T2, human RXFP1 (Homo sapiens, UniProt Q9HBX9); test: HTRF cAMP assay in HEK293-RXFP1 cells; format: cell-based
T2 sequence (Q9HBX9 1-757): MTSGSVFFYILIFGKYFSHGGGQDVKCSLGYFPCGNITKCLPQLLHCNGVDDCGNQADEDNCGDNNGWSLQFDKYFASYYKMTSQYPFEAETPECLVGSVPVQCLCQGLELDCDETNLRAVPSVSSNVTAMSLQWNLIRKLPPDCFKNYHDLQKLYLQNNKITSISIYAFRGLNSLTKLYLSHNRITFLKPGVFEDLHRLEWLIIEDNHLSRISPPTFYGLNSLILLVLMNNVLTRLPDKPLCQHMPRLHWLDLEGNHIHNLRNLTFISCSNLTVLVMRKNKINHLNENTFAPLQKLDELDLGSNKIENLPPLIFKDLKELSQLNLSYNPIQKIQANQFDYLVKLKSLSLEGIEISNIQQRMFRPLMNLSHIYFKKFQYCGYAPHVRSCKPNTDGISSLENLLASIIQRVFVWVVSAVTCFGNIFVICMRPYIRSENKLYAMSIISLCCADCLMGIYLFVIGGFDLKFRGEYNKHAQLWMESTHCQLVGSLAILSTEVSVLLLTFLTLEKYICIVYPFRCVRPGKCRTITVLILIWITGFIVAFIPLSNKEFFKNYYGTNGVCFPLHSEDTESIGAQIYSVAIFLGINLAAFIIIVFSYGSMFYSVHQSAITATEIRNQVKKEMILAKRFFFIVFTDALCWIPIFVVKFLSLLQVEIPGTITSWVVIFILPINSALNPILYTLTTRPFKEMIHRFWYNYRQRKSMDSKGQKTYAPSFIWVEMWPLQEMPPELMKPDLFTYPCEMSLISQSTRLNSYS

[4] = target: human relaxin family receptor 1 (RXFP1) (human) (UniProt Q9HBX9)
human RXFP1 [5] = target: T2, human RXFP1; test: ELISA cAMP assay; format: cell-based; conditions: 96-well; for efficacy: normalized to 57.5 μM forskolin as 100%
Procedure, shortened: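 HEK293T cells stably expressing human RXFP1 were grown in DMEM with 10% FBS, penicillin/streptomycin and 500 μg/mL geneticin. They were seeded at 16,000 cells/well and left overnight at 37 °C, 5% CO₂. PDE inhibitor Ro 20-1724 (417 μM addition solution in PBS+) was added, then test compound in DMSO, for 30 min at 37 °C. Cells were lysed and cAMP was quantified by ELISA. EC50 came from nonlinear regression of dose-response curves.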

Sequence of Porcine relaxin (ligand) (P01348 25-182): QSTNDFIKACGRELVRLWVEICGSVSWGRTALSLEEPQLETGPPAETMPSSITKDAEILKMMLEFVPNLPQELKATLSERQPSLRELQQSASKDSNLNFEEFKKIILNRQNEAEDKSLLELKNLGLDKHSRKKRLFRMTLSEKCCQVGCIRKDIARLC

activity in HEK293-V1b counter screen [1]: no activity
selectivity towards RXFP1 over RXFP2 [2]: > 30 fold
EC50 (human RXFP1 [3]; read-out: EC50 (cAMP response), HEK293-RXFP1 cells, 384-well format): 0.203 nM
EC50 (human RXFP1 [3]; read-out: EC50 (cAMP response), HEK293-RXFP1 cells, 1,536-well format): 0.494 nM
Compound: relaxin

EC50 of cAMP production (HTRF cAMP assay) in HEK293-RXFP1 cells, 384-well format [4]: 0.203 nM
Compound: Porcine relaxin (ligand)

EC50 (human RXFP1 [5]): 6200 nM
efficacy (human RXFP1 [5]): 60%
Compound: O=C(Nc1cccc(C(F)(F)F)c1)c1ccccc1NC(=O)C1CCCCC1 [MLS000579461]

EC50 (human RXFP1 [3]; EC50 (cAMP response), HEK293-RXFP1 cells, 384-well format): 164 nM
EC50 (human RXFP1 [3]; EC50 (cAMP response), HEK293-RXFP1 cells, 1,536-well format): 193 nM
Compound: C=C[C@@]1(C)CC(=O)[C@]2(O)[C@@]3(C)[C@@H](O)CCC(C)(C)[C@@H]3[C@H](O)[C@H](OC(C)=O)[C@@]2(C)O1 [forskolin, reference compound]

EC50 (human RXFP1 [5]): 2900 nM
efficacy (human RXFP1 [5]): 80%
Compound: O=C(Nc1ccccc1C(=O)Nc1ccccc1C(=O)NCc1ccco1)c1ccco1 [MLS000088899]

From publication PMC4804196 (Journal of biomolecular screening, 2012)
